Holding throughout (format): cell-based
The target in assay [1] is Protein kinase C (PKC). As to the kind of experiment: Activation of PKC in human J-Lat 10.6 cells infected with latent HIV-1 assessed as reversal of HIV-1 latency by measuring increase of GFP-positive cells at 1 to 10000 nM incubated for 24 hrs by flow cytometry. Put shortly: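 J-Lat 10.6 or J-Lat 6.3 cells (5 × 10^5 cells/ml) incubated 24 h with graded drug concentrations; % GFP-positive cells determined by flow cytometry. Means ± S.D. of three independent experiments.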

Assay [2] deals with T1, Protein kinase C (PKC) (Homo sapiens) (UniProt O94806+P41743+P17252+P05129+Q05655+P05771+Q05513+Q02156+P24723+Q15139+Q04759). Kind of assay: (§1) Activation of PKC in human U1 cells infected with latent HIV-1 assessed as reversal of HIV-1 latency by measuring increase in p24 antigen level incubated for 48 hrs by chemiluminescent enzyme immunoassay. To be noted: filed as activator.

Assay [3] concerns the target Protein kinase C (PKC). Described as §1.
For assay [4], the target named is T1, Protein kinase C (PKC) (Homo sapiens). As to the kind of experiment: Synergistic activation of PKC in CD4+ T-cells purified from HIV-infected patient assessed as increase in transcription of HIV mRNA at 5 uM incubated for 24 hrs by qRT-PCR method. Particulars: CD4+ T cell, filed as activator. A digest of the protocol:
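CD4+ T-cells purified from PBMC of patients on cART for at least 5 years with plasma viral load <20 copies/ml. Cells plated at 2.5 × 10^6 cells/ml and treated 24 h, alone or with 1 μm JQ1. Intracellular HIV RNA measured by qRT-PCR against a plasmid standard curve, normalised per ng input RNA, relative to untreated cells. Synergy assessed by Bliss independence model.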

Molecules are shown by their SMILES.

As to `CCCCCCCCCCc1ccc2c(c1)N(C)[C@@H](C(C)C)C(=O)N[C@H](CO)C2`, the EC50 on Protein kinase C (PKC) [1] stood at 10.6 µM; at Protein kinase C (PKC) [3], 0.034 µM. The Activity result in assay [2] is “Dose-Dependent Effect”. In addition, the fold change (FC) in assay [4] worked out at 1.4.

For the origin of these results see ChEMBL document CHEMBL5674882, “Benzolactam-related compounds promote apoptosis of HIV-infected human cells via protein kinase C-induced HIV latency reversal” (J Biol Chem, 2019).
